Data published in paper PMC10769797 (The Oncologist, 2023).

What was measured:
[1] = system: patients with advanced solid tumors; assay: Phase I dose-escalation safety: adverse events; format: in vivo, human
CDK7 = CDK7 (Homo sapiens, UniProt P50613); assay: CDK7-target occupancy assay; format: in vivo
Outline: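 Skin biopsies were taken at baseline (≤14 days pre-dose) and 6–8 h postdose on days 1 and 15; PBMCs predose day 1 and 8 h postdose days 1 and 15. Lysates were labelled with a biotinylated probe. Anti-cyclin H captured CDK7/cyclin H on MSD plates. Unbound CDK7 was read with SULFO-TAG streptavidin, total with anti-CDK7 mAb. Skin occupancy was baseline-normalised unbound/total; PBMC occupancy was unbound versus day-1 predose.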

[2] = Plasma pharmacokinetics, noncompartmental analysis; format: in vivo, human
Outline: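 Oral dosing QD (part A1) or TIW (part A2). Intensive plasma samples were taken after the dose on cycle 1 days 1 and 15, for up to 24 h (A1) or 48 h (A2). Cmax, Tmax, AUC(0-Inf) and terminal half-life came from plasma concentrations by standard noncompartmental analysis, with descriptive statistics.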

Sequence of CDK7 (P50613 2-346 limits assumed): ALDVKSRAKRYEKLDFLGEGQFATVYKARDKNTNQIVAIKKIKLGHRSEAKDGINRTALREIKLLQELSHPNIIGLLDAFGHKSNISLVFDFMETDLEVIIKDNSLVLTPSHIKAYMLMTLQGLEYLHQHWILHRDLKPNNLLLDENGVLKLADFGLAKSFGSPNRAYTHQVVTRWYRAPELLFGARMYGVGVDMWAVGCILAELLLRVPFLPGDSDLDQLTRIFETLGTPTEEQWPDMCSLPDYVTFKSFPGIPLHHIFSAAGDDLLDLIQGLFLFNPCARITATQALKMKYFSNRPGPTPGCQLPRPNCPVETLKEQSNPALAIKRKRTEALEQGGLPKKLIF
Sequence of CDK7 (P51946 whole entry partner): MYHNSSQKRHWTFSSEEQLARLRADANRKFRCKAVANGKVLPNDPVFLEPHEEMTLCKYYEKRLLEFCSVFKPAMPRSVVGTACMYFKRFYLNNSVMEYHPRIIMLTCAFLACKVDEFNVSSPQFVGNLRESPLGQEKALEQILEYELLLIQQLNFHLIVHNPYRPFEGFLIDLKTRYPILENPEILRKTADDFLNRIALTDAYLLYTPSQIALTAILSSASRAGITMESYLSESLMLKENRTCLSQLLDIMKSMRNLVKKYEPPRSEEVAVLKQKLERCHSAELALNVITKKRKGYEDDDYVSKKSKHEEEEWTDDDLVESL
Sequence of CDK7 (P51948 whole entry partner): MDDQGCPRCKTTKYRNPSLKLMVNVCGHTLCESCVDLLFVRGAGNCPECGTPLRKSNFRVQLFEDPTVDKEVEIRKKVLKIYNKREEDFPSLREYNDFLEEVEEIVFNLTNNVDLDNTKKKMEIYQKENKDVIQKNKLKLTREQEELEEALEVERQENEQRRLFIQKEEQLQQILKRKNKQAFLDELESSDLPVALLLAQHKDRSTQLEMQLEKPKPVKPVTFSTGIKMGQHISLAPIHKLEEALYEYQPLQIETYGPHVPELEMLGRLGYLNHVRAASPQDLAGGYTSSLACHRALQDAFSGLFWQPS

Cc1cc(NC2CCN(C(=O)OC3CCN(C(=O)/C=C/CN(C)C)C3)CC2)n2ncc(C(C)C)c2n1 (centres unmarked) [LY3405105]
SAE related to study treatment: Dyspnea ([1]; TIW (N = 11), ≥Grade 3): 0 n (%) | SAE related to study treatment: Hypotension ([1]; TIW (N = 11), ≥Grade 3): 0 n (%) | SAE related to study treatment: Mucosal inflammation ([1]; TIW (N = 11), ≥Grade 3): 0 n (%) | SAE related to study treatment: Nausea ([1]; TIW (N = 11), ≥Grade 3): 0 n (%) | SAE related to study treatment: Ophthalmic herpes zoster ([1]; TIW (N = 11), ≥Grade 3): 0 n (%) | SAE related to study treatment: Platelet count decrease ([1]; TIW (N = 11), ≥Grade 3): 0 n (%) | TRAE: Abdominal pain ([1]; TIW (N = 11), ≥Grade 3): 0 n (%) | TRAE: Anemia ([1]; TIW (N = 11), ≥Grade 3): 0 n (%) | TRAE: Asthenia ([1]; TIW (N = 11), ≥Grade 3): 0 n (%) | TRAE: Diarrhea ([1]; TIW (N = 11), ≥Grade 3): 0 n (%) | TRAE: Fatigue ([1]; TIW (N = 11), ≥Grade 3): 0 n (%) | TRAE: Nausea ([1]; TIW (N = 11), ≥Grade 3): 0 n (%) | TRAE: Platelet count decrease ([1]; TIW (N = 11), ≥Grade 3): 0 n (%) | TRAE: Vomiting ([1]; TIW (N = 11), ≥Grade 3): 0 n (%) | Patients with ≥1 SAE related to study treatment ([1]; Total (N = 54), Any grade): 7 (13) n (%) | Patients with ≥1 TRAE ([1]; Total (N = 54), Any grade): 35 (65) n (%) | SAE related to study treatment: Abdominal pain ([1]; Total (N = 54), Any grade): 1 (2) n (%) | SAE related to study treatment: Acute kidney injury ([1]; Total (N = 54), Any grade): 1 (2) n (%) | SAE related to study treatment: Alanine aminotransferase increase ([1]; Total (N = 54), Any grade): 1 (2) n (%) | SAE related to study treatment: Diarrhea ([1]; Total (N = 54), Any grade): 2 (4) n (%) | SAE related to study treatment: Dyspnea ([1]; Total (N = 54), Any grade): 1 (2) n (%) | SAE related to study treatment: Hypotension ([1]; Total (N = 54), Any grade): 1 (2) n (%) | SAE related to study treatment: Mucosal inflammation ([1]; Total (N = 54), Any grade): 1 (2) n (%) | SAE related to study treatment: Nausea ([1]; Total (N = 54), Any grade): 1 (2) n (%) | SAE related to study treatment: Ophthalmic herpes zoster ([1]; Total (N = 54), Any grade): 1 (2) n (%) | SAE related to study treatment: Platelet count decrease ([1]; Total (N = 54), Any grade): 1 (2) n (%) | TRAE: Abdominal pain ([1]; Total (N = 54), Any grade): 6 (11) n (%) | TRAE: Anemia ([1]; Total (N = 54), Any grade): 6 (11) n (%) | TRAE: Asthenia ([1]; Total (N = 54), Any grade): 6 (11) n (%) | TRAE: Diarrhea ([1]; Total (N = 54), Any grade): 18 (33) n (%) | TRAE: Fatigue ([1]; Total (N = 54), Any grade): 8 (15) n (%) | TRAE: Nausea ([1]; Total (N = 54), Any grade): 10 (19) n (%) | TRAE: Platelet count decrease ([1]; Total (N = 54), Any grade): 6 (11) n (%) | TRAE: Vomiting ([1]; Total (N = 54), Any grade): 8 (15) n (%) | Patients with ≥1 SAE related to study treatment ([1]; Total (N = 54), ≥Grade 3): 6 (11) n (%) | Patients with ≥1 TRAE ([1]; Total (N = 54), ≥Grade 3): 10 (19) n (%) | SAE related to study treatment: Abdominal pain ([1]; Total (N = 54), ≥Grade 3): 0 n (%) | SAE related to study treatment: Acute kidney injury ([1]; Total (N = 54), ≥Grade 3): 1 (2) n (%) | SAE related to study treatment: Alanine aminotransferase increase ([1]; Total (N = 54), ≥Grade 3): 1 (2) n (%) | SAE related to study treatment: Diarrhea ([1]; Total (N = 54), ≥Grade 3): 2 (4) n (%) | SAE related to study treatment: Dyspnea ([1]; Total (N = 54), ≥Grade 3): 1 (2) n (%) | SAE related to study treatment: Hypotension ([1]; Total (N = 54), ≥Grade 3): 0 n (%) | SAE related to study treatment: Mucosal inflammation ([1]; Total (N = 54), ≥Grade 3): 1 (2) n (%) | SAE related to study treatment: Nausea ([1]; Total (N = 54), ≥Grade 3): 1 (2) n (%) | SAE related to study treatment: Ophthalmic herpes zoster ([1]; Total (N = 54), ≥Grade 3): 1 (2) n (%) | SAE related to study treatment: Platelet count decrease ([1]; Total (N = 54), ≥Grade 3): 1 (2) n (%) | TRAE: Abdominal pain ([1]; Total (N = 54), ≥Grade 3): 0 n (%) | TRAE: Anemia ([1]; Total (N = 54), ≥Grade 3): 2 (4) n (%) | TRAE: Asthenia ([1]; Total (N = 54), ≥Grade 3): 0 n (%) | TRAE: Diarrhea ([1]; Total (N = 54), ≥Grade 3): 2 (4) n (%) | TRAE: Fatigue ([1]; Total (N = 54), ≥Grade 3): 1 (2) n (%) | TRAE: Nausea ([1]; Total (N = 54), ≥Grade 3): 1 (2) n (%) | TRAE: Platelet count decrease ([1]; Total (N = 54), ≥Grade 3): 3 (6) n (%) | TRAE: Vomiting ([1]; Total (N = 54), ≥Grade 3): 0 n (%) | Patients with dose-limiting toxicities ([1]; all 54 enrolled patients, all DLTs in part A1 (QD)): Seven | Patients reporting at least one treatment-related adverse event (TRAE) ([1]; all patients (N = 54)): 64.8% | Dose-limiting toxicity ([1]; part A1, 20 mg QD): no DLT was observed | Dose-limiting toxicity ([1]; part A1, 1, 2, 4, 8, 15, or 30 mg QD): no DLT was observed | Start of the steady-state AUC range where DLTs were observed ([1]; part A1, corresponds to doses of 30 to 45 mg QD): approximately 1000 ng h/mL | Dose-limiting toxicity ([1]; part A2 (TIW), 2 mg, 4 mg, or 8 mg): no DLT was observed | Dose at which near maximal CDK7-target occupancy was achieved (CDK7; QD, steady state on day 15): ≥ 15 mg | CDK7-target occupancy observed (CDK7; highest observed in the trial): up to 90% | Steady-state AUC above which maximum skin target occupancy occurred (CDK7; part A1, skin, day 15, corresponds to doses at 15 mg QD): approximately 500 ng h/mL | CDK7-target occupancy (near maximal) (CDK7; skin and peripheral blood, day 15, ≥15 mg QD): 75% | CDK7 target occupancy (CDK7; ≥15 mg once daily): > 75% | Dose dependence of plasma exposure ([2]; 1 to 45 mg QD day 1, 1 to 35 mg QD day 15, 2 to 8 mg TIW day 1 and day 15): exposures increased with dose | Geometric mean terminal elimination half-life ([2]; oral dosing, assessed in the TIW group): 15 to 19 h | Median time to maximum concentration ([2]; oral dosing, patients): 1 to 2 h
